# Reference: ChEMBL document CHEMBL2046350, “Bahamaolides A and B, antifungal polyene polyol macrolides from the marine actinomycete Streptomyces sp” (J Nat Prod, 2012)
# Calls of active or inactive are those of the source. The rule behind the calls is not given here.
# Key:
# [1] = tested on: Candida albicans; assay: Inhibition of candida albicans ICL assessed as formation of glyoxylate phenylhydrazone at 100 ug/ml after 30 mins by Dixon and Kornberg's method
# [2] = tested on: SK-HEP1; assay: Cytotoxicity against human SKHEP1 cells at 100 ug/ml; assay type: functional, cell-based
# [3] = tested on: Trichophyton rubrum; assay: Antifungal activity against Trichophyton rubrum IFO 9185 after 48 to 72 hrs; assay type: functional
# Summary of the method: (§1)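 Candida albicans grown in YPD (1% yeast extract, 2% peptone, 2% dextrose) 48 h at 28 °C, harvested, washed twice with water; moulds grown on potato dextrose agar 2 weeks at 28 °C, spores washed and resuspended in PDB. Broth microdilution in PDB (10⁴ cells/mL) with compound added in 5% DMSO (0.5% DMSO solvent control); 28 °C, 48–72 h; MIC = lowest concentration inhibiting growth.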
# [4] = tested on: Micrococcus luteus; assay: Antibacterial activity against Micrococcus luteus IFO 12708; assay type: functional, organism-based
# [5] = tested on: Bacillus subtilis; assay: Antibacterial activity against Bacillus subtilis ATCC 6633; assay type: functional, organism-based
# [6] = tested on: Salmonella typhimurium; assay: Antibacterial activity against Salmonella typhimurium ATCC 14028; assay type: functional, organism-based; details: Salmonella enterica subsp. enterica serovar Typhimurium
# [7] = tested on: Proteus vulgaris; assay: Antibacterial activity against Proteus vulgaris ATCC 3851; assay type: functional, organism-based
# [8] = tested on: MDA-MB-231; assay: Cytotoxicity against human MDA-MB-231 cells at 100 ug/ml; assay type: functional, cell-based
# [9] = Inhibition of candida albicans ICL assessed as formation of glyoxylate phenylhydrazone after 30 mins by Dixon and Kornberg's method
# [10] = tested on: Escherichia coli; assay: Antibacterial activity against Escherichia coli ATCC 35270; assay type: functional, organism-based
# [11] = tested on: Aspergillus fumigatus; assay: Antifungal activity against Aspergillus fumigatus HIC 6094 after 48 to 72 hrs; assay type: functional; summary of the method: as §1
# [12] = tested on: Trichophyton mentagrophytes; assay: Antifungal activity against Trichophyton mentagrophytes IFO4 0996 after 48 to 72 hrs; assay type: functional; summary of the method: as §1
# [13] = tested on: HCT-116; assay: Cytotoxicity against human HCT116 cells at 100 ug/ml; assay type: functional, cell-based
# [14] = tested on: Candida albicans; assay: Antifungal activity against Candida albicans ATCC 10231 after 48 to 72 hrs; assay type: functional; summary of the method: as §1
# [15] = tested on: Staphylococcus aureus; assay: Antibacterial activity against Staphylococcus aureus ATCC 6538p; assay type: functional, organism-based
# [16] = tested on: A549; assay: Cytotoxicity against human A549 cells at 100 ug/ml; assay type: functional, cell-based
inhibition [1],MIC [3] [µg/mL],IC50 [9] [µM],MIC [11] [µg/mL],MIC [12] [µg/mL],MIC [14] [µg/mL],Structure (SMILES),Activity [2],Activity [4],Activity [5],Activity [6],Activity [7],Activity [8],Activity [10],Activity [13],Activity [15],Activity [16],Activity [3],Activity [11],Activity [12],Activity [14]
inactive,,,,,,C[C@@H]1[C@H](O)[C@@H](C)/C=C/C=C/C=C/C=C/C=C/C=C/C=C/[C@H](O[C@@H]2O[C@H](C)[C@@H](O)[C@H](N)[C@@H]2O)C[C@@H]2O[C@](O)(C[C@@H](O)C[C@@H](O)[C@H](O)CC[C@@H](O)C[C@@H](O)CC(=O)O[C@H]1C)C[C@H](O)[C@H]2C(=O)O,,,,,,,,,,,,,,
,12.5,10.8,12.5,12.5,12.5,CC(C)[C@@H]1OC(=O)/C=C/C=C/C=C/C=C/C=C/C=C/C[C@@H](O)C[C@H](O)C[C@H](O)C[C@H](O)C[C@@H](O)C[C@H](O)C[C@@H](O)C[C@@H](O)C[C@@H](O)CC[C@@H]1C [BAHAMAOLIDE A],inactive,inactive,inactive,inactive,inactive,inactive,inactive,inactive,inactive,inactive,,,,
,,127,,,,CC(C)[C@@H]1OC(=O)/C=C/C=C/C=C/C=C/C=C/C=C\C[C@@H](O)C[C@H](O)C[C@H](O)C[C@H](O)C[C@@H](O)C[C@H](O)C[C@@H](O)C[C@@H](O)C[C@@H](O)CC[C@@H]1C [BAHAMAOLIDE B],inactive,inactive,inactive,inactive,inactive,inactive,inactive,inactive,inactive,inactive,inactive,inactive,inactive,inactive
